Results: article PMC3426361 (Journal of biomolecular screening, 2010)

Molecular target: TDP-43 (Homo sapiens, UniProt Q13148)
Test: Association and dissociation rates of bt-TAR-32 and bt-TG6 binding to TDP-43
Conditions: slope of kobs vs ligand concentration; arithmetic mean ± SEM, 3 determinations
How it was run: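 GST-tagged TDP-43 (5 ng/mL, 40 pM) on anti-GST beads (10 μg/mL, preincubated) added at staggered times to biotinylated oligonucleotide (0.25–6.0 nM) prebound 30 min RT to streptavidin donor beads (10 μg/mL). Buffer: 25 mM Tris pH 7.4, 0.1% BSA, 0.1% Triton X-100. AlphaScreen signal read together at end, dark, RT. kobs from one-site exponential association fits per concentration.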

Sequence of TDP-43 (Q13148 whole entry): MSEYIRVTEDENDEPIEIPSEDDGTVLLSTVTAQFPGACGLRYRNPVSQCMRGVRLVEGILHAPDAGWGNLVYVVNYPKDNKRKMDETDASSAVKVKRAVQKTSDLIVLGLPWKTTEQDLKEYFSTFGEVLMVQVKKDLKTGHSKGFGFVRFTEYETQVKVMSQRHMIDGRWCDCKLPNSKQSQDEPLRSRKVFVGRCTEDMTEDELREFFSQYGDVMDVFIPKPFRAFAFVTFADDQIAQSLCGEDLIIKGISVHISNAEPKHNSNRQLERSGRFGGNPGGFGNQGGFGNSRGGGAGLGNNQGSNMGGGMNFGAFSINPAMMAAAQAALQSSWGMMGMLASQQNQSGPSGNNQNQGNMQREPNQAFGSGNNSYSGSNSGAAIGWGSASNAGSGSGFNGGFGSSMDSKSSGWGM

Substance “5′-CTGCTTTTTGCCTGTACTGGGTCTCTGTGGTT-3′ (DNA CTGCTTTTTGCCTGTACTGGGTCTCTGTGGTT; chemistry not given here) [TAR-32]” has a kon of 2.4 ± 0.93 µmol⁻¹ min⁻¹.
